Measurements: ChEMBL document CHEMBL1123033, “Synthesis and antiherpes simplex virus activity of 9-[(1,3-dihydroxy-2-propylthio)methyl]guanine” (1985)
Values belong to the compound of their own block, whether it stands above or below them. Calls of active or inactive are those of the source. The rule behind the calls is not given here.

Tests used:
[1] = tested on: Human alphaherpesvirus 1; assay: In vitro antiviral and anticellular activity was evaluated against herpes simplex virus HSV-1 (F strain) in vero cells tissue culture; format: functional; details: Human alphaherpesvirus 1, Vero; read-out: ID50 (the source's name)
Method in brief: (§1)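 Plaque reduction assay in Vero cells infected with HSV; cells exposed to the nucleoside analogue. ID50 is the dose giving a 50% drop in plaque count relative to untreated controls.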

[2] = tested on: Human alphaherpesvirus 2; assay: In vitro antiviral and anticellular activity was evaluated against herpes simplex virus HSV-2 (G strain) in vero cells.; format: functional; details: Human alphaherpesvirus 2, Vero; read-out: ID50 (the source's name); method in brief: as §1
[3] = tested on: Mus musculus; assay: Effect of subcutaneous dose at 10 mg/kg on HSV-2 induced mortality in mice; 7/16; format: functional
Method in brief: (§2)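 Female Swiss-Webster mice (~20 g) infected intraperitoneally with 5 × 10^4 PFU HSV-2 strain G (~10 LD50), then dosed subcutaneously once daily (24-h intervals) for 4 days starting 24 h post-infection, with a saline group run alongside. Read-out is survivors/total (15–16 mice per group) with percent survivors; probability by Fisher exact test.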

[4] = tested on: Mus musculus; assay: Effect of subcutaneous dose at 3 mg/kg on HSV-2 induced mortality in mice; 4/16; format: functional; method in brief: as §2
[5] = tested on: Mus musculus; assay: Effect of subcutaneous dose at 30 mg/kg on HSV-2 induced mortality in mice; 12/16; format: functional; method in brief: as §2
[6] = tested on: Mus musculus; assay: Effect of subcutaneous dose at 3 mg/kg on HSV-2 induced mortality in mice; format: functional; method in brief: as §2
[7] = tested on: Mus musculus; assay: Effect of subcutaneous dose at 30 mg/kg on HSV-2 induced mortality in mice(value in parentheses denotes probability; format: functional; method in brief: as §2
[8] = tested on: Mus musculus; assay: (§3) Mean survival time of HSV-2 induced mortality in mice was determined when the 10 mg/Kg of compound was administered subcutaneously; format: functional
Method in brief: (§4)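 Mice (female Swiss-Webster, ~20 g) challenged intraperitoneally with 5 × 10^4 PFU HSV-2 strain G (~10 LD50); subcutaneous dosing once daily for 4 days, first dose 24 h after infection, with a saline group run alongside. Mean survival time in days ± standard deviation; probability by Mann-Whitney u-test.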

[9] = tested on: Mus musculus; assay: Mean survival time of HSV-2 induced mortality in mice was determined when the 3 mg/Kg of compound was administered subcutaneously; NS means not significant; format: functional, organism-based; method in brief: as §4
[10] = tested on: Mus musculus; assay: Effect of subcutaneous dose at 10 mg/kg on HSV-2 induced mortality in mice; format: functional; method in brief: as §2
[11] = tested on: Vero; assay: In vitro antiviral and anticellular activity was evaluated against vero cells in tissue culture; format: functional; details: Chlorocebus sabaeus, read-out: ID50 (the source's name)
Method in brief: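 Anticellular activity measured by cell proliferation assay in uninfected Vero cells.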

[12] = tested on: Human betaherpesvirus 5; assay: In vitro antiviral and anticellular activity was evaluated against human cytomegalovirus (HCMV AD 169) in […].; format: functional; details: read-out: ID50 (the source's name)
Method in brief: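 Plaque reduction assay in MRC-5 cells infected with HCMV and treated with the nucleoside analogue. ID50 is the dose cutting plaque numbers by 50% versus untreated controls.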

[13] = tested on: Human alphaherpesvirus 2; assay: In vitro antiviral and anticellular activity was evaluated against herpes simplex virus HSV-2 (G strain) in vero (HSV-2 G ) cells.; format: functional; details: Human alphaherpesvirus 2, Vero; read-out: ID50 (the source's name); method in brief: as §1
[14] = tested on: Mus musculus; assay: as §3; format: functional, organism-based; method in brief: as §4
[15] = tested on: Mus musculus; assay: Mean survival time of HSV-2 induced mortality in mice was determined when the 30 mg/Kg of compound was administered subcutaneously; NS means not significant; format: functional, organism-based; method in brief: as §4
[16] = tested on: Mus musculus; assay: Effect of subcutaneous dose at 10 mg/kg on HSV-2 induced mortality in mice; 1/16; format: functional; method in brief: as §2
[17] = tested on: Mus musculus; assay: Effect of subcutaneous dose at 100 mg/kg on HSV-2 induced mortality in mice; 8/15; format: functional; method in brief: as §2
[18] = tested on: Mus musculus; assay: Effect of subcutaneous dose at 30 mg/kg on HSV-2 induced mortality in mice; 2/16; format: functional; method in brief: as §2
[19] = tested on: Mus musculus; assay: Effect of subcutaneous dose at 30 mg/kg on HSV-2 induced mortality in mice; format: functional; method in brief: as §2

IC50 [1]: 40000 nM
Compound: Nc1nc(O)c2ncn(CS(=O)(=O)C(CO)CO)c2n1

IC50 [1]: 400 nM | IC50 [2]: 1500 nM | IC50 [12]: 100 µM
Compound: Nc1nc2c(ncn2COCCO)c(=O)[nH]1 [ACYCLOVIR]
IC50 [11]: 1100 µM

Continued, compound first:

Compound: Nc1nc(O)c2ncn(C[S+]([O-])C(CO)CO)c2n1 (centres undefined)
IC50 [1]: 25000 nM

Compound: Nc1nc2c(ncn2COC(CO)CO)c(=O)[nH]1 [GANCICLOVIR]
IC50 [1]: 300 nM | IC50 [2]: 1300 nM | Survivors [3]: 7 | Survivors [4]: 4 | Survivors [5]: 12 | Mean survival time [6]: 11.2 days | Mean survival time [7]: 13.8 days | Mean survival time [8]: <0.001 | Mean survival time [9]: inactive | Mean survival time [10]: 12.4 days | IC50 [11]: 500 µM | IC50 [12]: 6 µM

Compound: Nc1nc(O)c2ncn(CSC(CO)CO)c2n1
IC50 [1]: 900 nM | IC50 [13]: 8 µM | Mean survival time [14]: inactive | Mean survival time [15]: inactive | Survivors [16]: 1 | Survivors [17]: 8 | Survivors [18]: 2 | Mean survival time [10]: 9.7 days | Mean survival time [19]: 9.4 days | IC50 [11]: 900 µM | IC50 [12]: 80 µM
